# NS3 helicase inh – inhibitors of Hepatitis C virus NS3 helicase; AID 1800; inhibition, % at 10.9 µM; NS3 helicase DNA unwinding, Cy5 molecular beacon fluorescence; 290,000 tested, 0.56% active;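 active = inhibition above the mean of all tested compounds plus 3 SD, set per campaign, cut at about 35% in these data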;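 also: 0% = DMSO wells and 100% = thioflavine S control wells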
#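 System: Hepatitis C virus NS3 helicase domain fragment enzyme | Reagent: Annealed dual-labelled DNA beacon duplex, ATP-started | Compound dosing: 10.9 µM single point, 0.8% DMSO | Incubation: 1 h reaction at 25 °C, ATP-initiated | Technique: Cy5 fluorescence | Evaluation: Percent inhibition from t60/t0 fluorescence ratio | Benchmarks: Low DMSO, high thioflavine S at 110 µM | Replication: Singlicate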
# HCV core dimer – blocks dimerization of HCV core protein; inhibition, % at 5 µM; TR-FRET GST/Flag-core106 dimerization, 1536-well; 300,000 tested, 0.33% active;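 active = inhibition above the mean of all tested compounds plus 3 SD, set per screening campaign, cut at about 45% in these data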
#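 Assay system: Tagged HCV core106 pair (GST and Flag) | Buffer or medium: KF-containing HEPES buffer, pH 7.45, DTT, CHAPS, BSA | Also added: Eu donor and XL665 acceptor anti-tag antibodies | Dosing: One concentration, 5 µM, in 0.5% DMSO | Timing: 4 h at 22.5 °C | Technique: TR-FRET 671 and 617 nm emission | Repeats: Singlicate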
# GPR7 antagonist – antagonists of human GPR7 (neuropeptides B/W receptor 1); P48145; GPR7-expressing cells, fluorescence antagonist assay; inhibition, % at 4.4 µM; 290,000 tested, 1.1% active; AID 1861; in the data active = inhibition above about 16%, passing the limit was not always enough;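 also: cells stimulated with the agonist NPW; 0% = agonist with vehicle and 100% = vehicle without agonist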
# Target sequence (P48145 whole entry, looked up): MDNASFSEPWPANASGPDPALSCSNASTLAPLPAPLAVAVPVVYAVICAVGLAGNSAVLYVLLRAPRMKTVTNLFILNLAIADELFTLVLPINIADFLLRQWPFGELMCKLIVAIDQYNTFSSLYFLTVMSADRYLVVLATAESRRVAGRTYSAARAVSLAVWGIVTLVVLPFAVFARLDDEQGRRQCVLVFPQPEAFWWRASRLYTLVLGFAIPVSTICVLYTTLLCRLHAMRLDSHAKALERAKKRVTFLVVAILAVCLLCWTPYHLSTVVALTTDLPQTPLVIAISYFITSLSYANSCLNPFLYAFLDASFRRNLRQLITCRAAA
# EBNA-1 inhibitor – blocks EBNA-1 binding to DNA; EBNA-1 DNA binding, fluorescence polarization; inhibition, % at 14.8 µM; 300,000 tested, 0.34% active; in the data active = inhibition above about 28%
# ZTA counter – ZTA (EBV) inhibition in EBNA-1 counter-screen; P03206; ZTA-DNA binding, fluorescence polarization; inhibition, % at 11 µM; 320,000 tested, 0.15% active; AID 2234; in the data active = inhibition above about 33%
# EBV gp42 block – inhibitors of Epstein-Barr virus glycoprotein 42; Fluorescence polarization binding assay, mP read-out; 220,000 tested, 0.42% active; Q1HVG2; inhibition, % (tested at 21.74 µM); AID 1085; in the data active = inhibition above about 50%
# Target sequence (Q1HVG2 whole entry, looked up): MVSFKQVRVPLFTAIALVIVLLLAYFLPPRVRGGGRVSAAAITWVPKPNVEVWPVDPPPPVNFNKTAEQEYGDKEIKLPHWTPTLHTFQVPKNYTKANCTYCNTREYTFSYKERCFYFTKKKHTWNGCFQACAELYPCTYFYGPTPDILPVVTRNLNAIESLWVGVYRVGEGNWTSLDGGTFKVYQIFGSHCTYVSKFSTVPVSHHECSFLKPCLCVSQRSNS
# Numbers without * were called inactive; · = no result given. Only some compounds are listed: those with a hit (about 2.3% of all), similar ones and a draw of the others.
SMILES,NS3 helicase inh,HCV core dimer,GPR7 antagonist,EBNA-1 inhibitor,ZTA counter,EBV gp42 block
O=C(COC(=O)c1cc(S(=O)(=O)N2CCOCC2)c(Cl)cc1Cl)c1ccc[nH]1,·,·,·,·,-2,·
CC(=O)c1ccc(NC(=O)CN2C(=O)COc3ccc(S(=O)(=O)N4CCCC4)cc32)cc1,0,-2,-4,-8,-4,·
O=C(OCn1ncc(Br)c(Br)c1=O)c1ccccc1Cl,-5,-54,20,0,-1,-1
CC(C)C(NC(=O)OCc1ccccc1)C(=O)OCC(=O)NCc1ccco1 (centres undefined),20,75*,1,-4,5,-9
O=[N+]([O-])c1ccc(NCCCNS(=O)(=O)c2ccc(Cl)cc2)c(Cl)c1,4,2,54*,9,10,-13
COC(=O)c1[nH]c2cc(OC)ccc2c1NC(=O)c1c(F)cccc1F,16,-1,-13,-1,4,-4
CC(=O)c1ccc(N(CC(=O)NC2CCCC2)C(=O)c2ccc(C)s2)cc1,-4,-7,21*,-9,-6,·
Cc1cc(C)c2nc(-c3ccccn3)cc(C(=O)Nc3ccc(S(=O)(=O)Nc4onc(C)c4C)cc3)c2c1,-15,60*,-1,2,26,15
CN(C)[C@@H]1C(=O)C(C(=O)NCN2CCCC2)=C(O)[C@@]2(O)C(=O)C3=C(O)c4c(O)cccc4[C@@](C)(O)C3CC12 (some centres undefined),47*,·,-1,·,·,71*
Cc1ccc2oc(-c3cccc(NC(=S)NC(=O)/C=C/c4ccco4)c3)nc2c1,11,57*,3,18,16,-27
Nc1nonc1-c1nc2ccccc2n1CC(=O)N/N=C\c1ccc(-c2ccc(Cl)cc2)o1,5,84*,-5,15,24,-11
O=C(c1cc(-c2ccco2)nn1-c1cccc(Cl)c1)N1CCCCC1,23,56*,-4,-4,-14,3
COC(=O)C1CCN(C(=O)COC(=O)c2cc(-c3ccccc3)nc3ccc(OC)cc23)CC1,·,·,·,·,15,·
O=C(Cc1cccs1)N1CCN(S(=O)(=O)c2ccccc2)CC1,4,1,-20,7,-5,-1
Cn1cnnc1SCC(=O)Nc1sc2c(c1C(N)=O)CCC2,2,7,2,3,10,65*
COc1ccc(-c2nn(-c3ccccc3)cc2C(N)=O)cc1OC,5,3,4,4,1,·
O=S(=O)(Cc1ccccc1)NCC1CCCN(Cc2ccc(F)c(F)c2)C1 (centres undefined),-11,1,-6,-4,-2,1
O=C(CN1C(=O)c2cccnc2Oc2ccc(Cl)cc21)N1CCCC1,3,2,-7,10,8,·
CCN1/C(=C/c2ccc3cccc(C)c3[n+]2CC)Sc2ccccc21,-35,0,34*,-10,7,-77
Cc1ccccc1CN(C)CC(=O)Nc1c(C)cccc1C(C)C,-9,2,7,5,-6,-1
COc1ccc(C2C(C#N)=C3NC(=O)c4c(sc5c4CCCCC5)N3C3=C2C(=O)CC(C)(C)C3)cc1 (centres undefined),24,46*,0,-4,-11,-25
Cc1ccccc1C(=O)Nc1ccc(-c2nc3ccc(C(=O)c4ccccc4)cc3[nH]2)cc1,-2,23,-1,11,9,-6
CC(=O)N/N=C/c1cc(C(C)(C)C)cc(/C=N/NC(C)=O)c1O,3,-3,-7,-10,-12,67*
CS(=O)(=O)n1nc(-c2ccc(Cl)cc2)nc1SCc1ccccc1,21,0,10,4,15,87*
CCOc1ccccc1N1CCN(c2nc3ccccc3nc2C(C#N)C(=O)OC)CC1 (centres undefined),-1,12,-10,-15,-2,-7
SMILES,NS3 helicase inh,HCV core dimer,GPR7 antagonist,EBNA-1 inhibitor,ZTA counter,EBV gp42 block
Cc1ccc(C)c(OCCCNCc2ccccc2)c1,-29,4,-5,1,12,·
COc1ccc(NC(=O)CSc2ccc3c4c(cccc24)C(=O)c2ccccc2-3)cc1,-3,10,-5,8,1,133*
O=C(Oc1ccc(-c2cn3c(n2)SCC3)cc1)c1ccccc1,-4,8,18*,-12,-3,-24
CCn1nc(C)cc1C(=O)N1CCc2c([nH]c3ccccc23)C1c1cc(F)ccc1F (centres undefined),-8,3,19*,5,-4,12
CCOC(=O)c1sc2nc(-c3ccco3)c3c(c2c1N)CC(C)(C)OC3,·,40,·,-7,-8,·
Cc1[nH]c2c(C)cccc2c1CCNC(=O)c1ccc2c(c1[N+](=O)[O-])C(=O)c1ccccc1C2=O,-4,60*,-3,11,-7,-12
CCc1ccc(N(C(=O)CCC(=O)Nc2cc(C)on2)C(C(=O)NC(C)(C)C)c2ccc(OC)cc2)cc1 (centres undefined),-10,14,-2,-13,2,·
Cc1cccc(OCCSc2nc3ncnc(N)c3[nH]2)c1,-5,-16,16*,-6,-15,3
CCOC(=O)C1CCN(C(=O)C2CCN(C(=O)c3ccc([N+](=O)[O-])cc3)CC2)CC1,11,0,15,4,-15,·
COc1ccccc1N1C(=O)C2C(C(=O)c3ccccc3)=NN(c3ccc(Br)cc3)C2C1=O (centres undefined),8,13,-12,-5,-3,55*
Cc1cc(C)n(CCc2nc(-c3ccco3)cs2)n1,12,12,6,5,-3,9
NC(=O)c1nc(-c2cccs2)nc2c1[nH]c(=O)n2-c1ccc(F)cc1,-1,12,-7,-3,12,-13
CC(C)(CC(=O)O)CC(=O)N1CCCN(c2nccc(C(F)(F)F)n2)CC1,19,3,2,0,-3,·
CC(C)Cn1c(N)c(C(=O)COC(=O)c2ccccc2F)c(=O)n(C)c1=O,-10,-7,17*,-2,-30,-14
CC(Sc1nnc(Cc2ccccc2)o1)C(=O)Nc1ccccc1[N+](=O)[O-] (centres undefined),·,·,·,·,-15,·
CCNC(=O)CSc1ncnc2sccc12,8,58*,8,0,4,13
CCn1c(CSc2nnc(-c3ccncc3)n2C)nc2cc(C(=O)O)ccc21,18,-4,-9,30*,43*,4
O=C(CSc1nnc(-c2ccco2)n1Cc1ccccc1)NCc1ccccc1,3,-3,-5,13,7,-8
Cc1[nH]c2ccccc2c1NC(=O)CN1CCN(C(=O)c2ccco2)CC1,22,-1,-10,3,16,-17
CCC(C)N(C(=O)Cn1cnc2c1c(=O)n(C)c(=O)n2C)C1CCS(=O)(=O)C1 (centres undefined),·,4,·,7,1,·
CCOC(=O)c1cc(C#N)c(C)nc1N(CC)CC,-8,-1,-18,-6,5,-11
CC(C)Cc1nnc(NC(=O)Cc2cccs2)s1,31,67*,-1,5,-2,2
